B1: V domain of the receptor for advanced glycation end products (RAGE) (domain or fragment)
chain: QNITARIGEPLVLKCKGAPKKPPQRLEWKLNTGRTEAWKVLSPQGGGPWDSVARVLPNGSLFLPAVGIQDEGIFRCQAMNRNGKETKSNYRVRVYQIPGKPE

In test [1] the target is T1, V domain of RAGE (Homo sapiens, UniProt Q15109). In words: NMR solution structure of MG-H1–V domain complex. In kind it is binding. In outline:
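Samples of 500 μM [U-13C,15N] V domain, free and with 1 mM unlabeled hydroimidazolone ligand, in pH 6.5 phosphate, 100 mM NaCl, 0.02% NaN3, 90% H2O/10% D2O. 3D 15N- and 13C-edited and 15N-edited/13C-filtered NOESY-HSQC. CYANA calculation: 986 intramolecular and five intermolecular distance restraints (intermolecular upper limits 6 Å), 150 TALOS torsion pairs, 38 H-bond restraints, one disulfide. 20 best structures kept.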

In the next test the test system is RAGE. The following applies: cited from earlier work.
Test [2] concerns JNK phosphorylation (p-JNK) in A549 cells, effector of RAGE signaling. In words: JNK phosphorylation in A549 cells, Western blot. In kind it is cell-based, human. The following applies: 200 nM (12 μg/mL) MGO-BSA, 7 min, vs unmodified BSA.
Test [3] addresses T1, V domain of RAGE. The test can be described thus: ELISA-based competition with MGO-BSA for the V domain. Format: binding. The following applies: 1 μM V domain. (In general: In an ELISA, binding on a coated surface is turned into a signal by an enzyme label.)
Test [4] deals with T1, V domain of RAGE. The test can be described thus: Binding of arginine to the V domain. The following applies: method not stated.
The target of test [5] is T1, V domain of RAGE. The test can be described thus: Fluorescence titration, native tryptophan fluorescence of wild-type V domain. The following applies: pH 6.5, 25 °C. Format: binding. A digest of the protocol:
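Wild-type RAGE V domain: expressed in E. coli BL21(DE3) Codon+, purified on Ni-NTA, His tag removed by thrombin. 100 nM protein in 10 mM phosphate pH 6.5 with 100 mM NaCl, at 25 °C in a stirred cuvette. Test compound titrated from 5 nM to 10 μM in 11 steps. Tryptophan emission excited at 295 nm, reference titrations subtracted, dilution-corrected. Kd from single-site binding isotherm fit.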

Test [6] concerns the target B1. The test can be described thus: other fluorescence titration.
Test [7] deals with methylglyoxal-modified bovine serum albumin (bovine, UniProt P02769 25-607, methylglyoxal-modified, contains hydroimidazolones; sites and number not stated). In words: ELISA.

Entries after “also recorded” stand apart in the source; their conditions may differ. Square brackets hold non-standard residues; d marks the D form. Ends that are not written are not given here.

Chain of methylglyoxal-modified bovine serum albumin (P02769 25-607): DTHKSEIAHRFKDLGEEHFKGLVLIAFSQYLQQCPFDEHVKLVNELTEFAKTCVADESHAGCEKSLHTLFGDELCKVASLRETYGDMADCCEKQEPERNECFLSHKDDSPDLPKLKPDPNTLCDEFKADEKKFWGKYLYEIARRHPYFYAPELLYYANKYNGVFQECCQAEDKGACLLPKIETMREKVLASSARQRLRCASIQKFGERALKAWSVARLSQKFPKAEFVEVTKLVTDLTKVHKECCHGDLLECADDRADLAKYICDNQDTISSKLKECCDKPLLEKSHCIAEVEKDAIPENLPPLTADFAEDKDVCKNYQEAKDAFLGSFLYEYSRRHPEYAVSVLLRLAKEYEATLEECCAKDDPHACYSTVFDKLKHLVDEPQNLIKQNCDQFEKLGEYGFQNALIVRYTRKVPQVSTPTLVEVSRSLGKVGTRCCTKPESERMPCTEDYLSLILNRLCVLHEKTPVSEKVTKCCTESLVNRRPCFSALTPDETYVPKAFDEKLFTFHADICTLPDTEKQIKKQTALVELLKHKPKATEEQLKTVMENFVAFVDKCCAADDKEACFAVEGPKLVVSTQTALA

Take `CC1N=C(NCCCC(N)C(=O)O)NC1=O` [(R)-epimer of MG-H1]: the “stereospecific fit into the MG-H1–V domain binding site” value on V domain of RAGE [1] (NMR solution structure, ligand racemic mixture of (R)- and (S)-epimers) is reported as “Only the (R)-epimer of MG-H1 can be fit into the MG-H1–V domain binding site”.
`CC(NCCCC[C@H](N)C(=O)O)C(=O)O` (stereo partly drawn) [CEL, N^ε-carboxyethyl-lysine]: the “binding to RAGE of free AGE adducts of lysine” value with RAGE is listed as “do not bind to RAGE”.
In the case of “MGO-BSA: methylglyoxal-modified bovine serum albumin, prepared according to the method of Ahmed et al.”, the JNK phosphorylation entry in test [2] is on record as “increase in the level of phosphorylation of JNK; also recorded: increases JNK phosphorylation (p-JNK) relative to that with BSA alone”.
In the case of `CC1NC(NCCC[C@H](N)C(=O)O)=NC1=O` (stereo partly drawn) [MG-H1, N^δ-(5-hydro-5-methyl-4-imidazolon-2-yl)ornithine], the “blocking of MGO-BSA binding to the V domain” value (shortened to “blocking of MGO-BSA binding”) on V domain of RAGE [3] is “can successfully block binding of MGO-BSA to the V domain”. Also, the “size of MG-H1 binding site” value on V domain of RAGE [1] (NMR solution structure of MG-H1–V domain complex) is 80 Å^2.
On to `CC1C(=O)N=C(N)N1CCCC(N)C(=O)O` (stereo not drawn) [MG-H2, 5-(2-amino-5-hydro-5-methyl-4-imidazolon-1-yl)norvaline], for which, on V domain of RAGE [3], the “blocking of MGO-BSA binding” value is given as “can successfully block binding of MGO-BSA to the V domain”.
`N=C(N)NCCC[C@H](N)C(=O)O` [arginine]: the “binding to the V domain” value at V domain of RAGE [4] is “did not detect any binding”.
For the molecule `N[C@@H](CCCCNCC(=O)O)C(=O)O` [CML, N^ε-carboxymethyl-lysine], the “binding to RAGE of free AGE adducts of lysine” value with RAGE is recorded as “do not bind to RAGE”.
Turning to `N[C@@H](CCCNC1=NC(=O)CN1)C(=O)O` [G-H1, N^δ-(5-hydro-4-imidazolon-2-yl)ornithine], the “affinity for the V domain (in words)” value on V domain of RAGE [5] is “comparable to that of the MG-Hs”.
Take `CC1N=C(N)N(CCCC(N)C(=O)O)C1=O` (stereo not drawn) [MG-H3, 5-(2-amino-4-hydro-4-methyl-5-imidazolon-1-yl)norvaline]: at V domain of RAGE [3], the “blocking of MGO-BSA binding” value is given as “can successfully block binding of MGO-BSA to the V domain”.
With ALT[MG‑H1]EYTG [ALT(MG-H1)EYTG, synthetic MG-H1-containing peptide], binding in test [6] was characterised by a dissociation constant (Kd) of 44 ± 6 nM.
On to B1, for which, in test [7], the binding result was “binds”.

The record behind these values is publication PMC4038343 (Biochemistry, 2014).
